Reference: ChEMBL document CHEMBL1137484, “Design and synthesis of opioidmimetics containing 2',6'-dimethyl-L-tyrosine and a pyrazinone-ring platform” (Bioorg Med Chem Lett, 2007)
pIC50, pKi: −log10 of the molar value.

Assays:
Mu-type opioid receptor [1] = molecular target: T1, Mu-type opioid receptor (Cavia porcellus, UniProt P97266); test: Agonist activity at mu opioid receptor in guinea pig ileum assessed as inhibition of electrically-stimulated muscle contraction; format: functional, tissue-based
Summary of the method: (§1)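 Reference agonists run alongside: deltorphin II for delta in mouse vas deferens (MVD) and endomorphin 2 for mu in guinea pig ileum (GPI).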

[2] = molecular target: Delta-type opioid receptor (Homo sapiens, UniProt P41143); test: Displacement of [3H]deltorphin 2 from delta opioid receptor
Mu-type opioid receptor [3] = molecular target: Mu-type opioid receptor (Homo sapiens, UniProt P35372); test: Displacement of [3H]DAMGO from human mu opioid receptor
[4] = molecular target: Mu-type opioid receptor (Cavia porcellus) (UniProt P97266); test: Agonist activity at mu opioid receptor in guinea pig ileum assessed as inhibition of electrically-stimulated muscle contraction at 10 uM; format: functional, tissue-based
Homo sapiens = organism: Homo sapiens; test: Selectivity for human mu opioid receptor over human delta opioid receptor
[5] = molecular target: T2, Delta-type opioid receptor (Mus musculus, UniProt P32300); test: Agonist activity at delta opioid receptor in mouse vas deferens assessed as inhibition of electrically-stimulated muscle contraction; format: functional, tissue-based; summary of the method: as §1
[6] = molecular target: Delta-type opioid receptor (Mus musculus) (UniProt P32300); test: Agonist activity at delta opioid receptor in mouse vas deferens assessed as inhibition of electrically-stimulated muscle contraction at 10 uM; format: functional, tissue-based
[7] = molecular target: T2, Delta-type opioid receptor; test: Antagonist activity at delta opioid receptor in mouse vas deferens; format: functional, tissue-based; conditions: read-out: pA2 (converted)
Summary of the method: (§2)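 Antagonism given as pA2: the negative log of the antagonist concentration (M) that doubles the agonist concentration needed to restore the original response. The agonist was deltorphin II in MVD (delta) and endomorphin 2 in GPI (mu).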

Mu-type opioid receptor [8] = molecular target: T1, Mu-type opioid receptor; test: Antagonist activity at mu opioid receptor in guinea pig ileum; format: functional, tissue-based; conditions: read-out: pA2 (converted); summary of the method: as §2

Sequence of Delta-type opioid receptor (Homo sapiens, UniProt P41143) (P41143 whole entry): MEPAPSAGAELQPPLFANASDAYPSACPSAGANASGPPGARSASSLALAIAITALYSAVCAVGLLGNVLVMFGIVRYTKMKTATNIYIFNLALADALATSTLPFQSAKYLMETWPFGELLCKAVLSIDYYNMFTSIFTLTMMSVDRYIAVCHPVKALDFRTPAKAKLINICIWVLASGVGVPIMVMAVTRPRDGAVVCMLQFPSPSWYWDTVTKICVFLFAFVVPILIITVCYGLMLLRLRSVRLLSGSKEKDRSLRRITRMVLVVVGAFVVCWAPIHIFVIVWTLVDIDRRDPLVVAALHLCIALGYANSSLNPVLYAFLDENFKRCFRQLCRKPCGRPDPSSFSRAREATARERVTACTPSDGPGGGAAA
Sequence of Mu-type opioid receptor (Homo sapiens, UniProt P35372) (P35372 whole entry): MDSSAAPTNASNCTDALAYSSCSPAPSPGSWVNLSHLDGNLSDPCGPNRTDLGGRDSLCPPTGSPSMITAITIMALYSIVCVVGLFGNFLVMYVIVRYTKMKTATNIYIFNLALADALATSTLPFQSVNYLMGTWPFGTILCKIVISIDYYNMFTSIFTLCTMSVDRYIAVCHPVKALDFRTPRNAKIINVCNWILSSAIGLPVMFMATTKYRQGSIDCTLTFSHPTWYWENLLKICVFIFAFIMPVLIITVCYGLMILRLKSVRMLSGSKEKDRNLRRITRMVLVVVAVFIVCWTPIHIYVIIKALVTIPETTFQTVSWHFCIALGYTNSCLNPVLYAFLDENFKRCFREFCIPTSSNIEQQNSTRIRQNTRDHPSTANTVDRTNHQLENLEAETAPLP
Sequence of Delta-type opioid receptor (Mus musculus) (P32300 whole entry): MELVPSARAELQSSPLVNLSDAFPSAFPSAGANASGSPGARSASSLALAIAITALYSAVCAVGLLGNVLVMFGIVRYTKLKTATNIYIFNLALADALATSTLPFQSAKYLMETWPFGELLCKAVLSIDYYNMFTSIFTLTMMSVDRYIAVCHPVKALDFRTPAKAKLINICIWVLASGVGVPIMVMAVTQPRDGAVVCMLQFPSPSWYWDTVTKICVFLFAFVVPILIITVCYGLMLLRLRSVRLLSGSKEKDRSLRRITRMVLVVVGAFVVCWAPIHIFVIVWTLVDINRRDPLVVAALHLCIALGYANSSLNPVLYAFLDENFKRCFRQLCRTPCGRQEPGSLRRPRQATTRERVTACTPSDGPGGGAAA
T2 sequence (P32300 whole entry): as above
Sequence of Mu-type opioid receptor (Cavia porcellus) (P97266 whole entry): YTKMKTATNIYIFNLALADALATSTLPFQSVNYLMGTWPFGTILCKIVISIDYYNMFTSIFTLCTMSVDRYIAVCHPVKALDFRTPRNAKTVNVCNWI
T1 sequence (P97266 whole entry): as above

Cc1cc(O)cc(C)c1C[C@H](N)C(=O)NCCc1nc(C)c(C)[nH]c1=O
pIC50 (Mu-type opioid receptor [1]): < 5.00 | pKi [2]: 7.03 | pKi (Mu-type opioid receptor [3]): 7.12 | inhibition [4]: 45% | Ratio Ki (Homo sapiens): 1.2 | pIC50 [5]: < 5.00 | inhibition [6]: 25.2% | Kb [7]: 1350 nM

Cc1cc(O)cc(C)c1C[C@H](N)C(=O)NCCCCc1nc(C)c(C)[nH]c1=O
pIC50 (Mu-type opioid receptor [1]): < 5.00 | pKi [2]: 7.11 | pKi (Mu-type opioid receptor [3]): 8.37 | inhibition [4]: 35.1% | Ratio Ki (Homo sapiens): 18 | Kb (Mu-type opioid receptor [8]): 200 nM | pIC50 [5]: < 5.00 | inhibition [6]: 26.2% | Kb [7]: 2510 nM

Cc1cc(O)cc(C)c1C[C@H](N)C(=O)NCc1nc(C)c(C)[nH]c1=O
pIC50 (Mu-type opioid receptor [1]): < 5.00 | pKi [2]: 6.16 | pKi (Mu-type opioid receptor [3]): 6.89 | inhibition [4]: 20.6% | Ratio Ki (Homo sapiens): 5.4 | pIC50 [5]: < 5.00 | inhibition [6]: 28.1% | Kb [7]: 1480 nM

Cc1cc(O)cc(C)c1C[C@H](N)C(=O)NCCCCc1nc(C)c(Cc2ccccc2)[nH]c1=O
pIC50 (Mu-type opioid receptor [1]): < 5.00 | pKi [2]: 8.07 | pKi (Mu-type opioid receptor [3]): 9.38 | inhibition [4]: 39.5% | Ratio Ki (Homo sapiens): 20 | pIC50 [5]: < 5.00 | inhibition [6]: 19.9% | Kb [7]: 589 nM

Cc1cccc(C)c1Cc1[nH]c(=O)c(CCCCNC(=O)[C@@H](N)Cc2c(C)cc(O)cc2C)nc1C
pIC50 (Mu-type opioid receptor [1]): 5.20 | pKi [2]: 8.28 | pKi (Mu-type opioid receptor [3]): 9.18 | Ratio Ki (Homo sapiens): 8 | Kb (Mu-type opioid receptor [8]): > 1000 nM | pIC50 [5]: < 5.00 | inhibition [6]: 6.4% | Kb [7]: 245 nM

Cc1cc(O)cc(C)c1C[C@H](N)C(=O)NCCCCc1[nH]c(=O)cnc1C
pIC50 (Mu-type opioid receptor [1]): < 5.00 | pKi [2]: 6.46 | pKi (Mu-type opioid receptor [3]): 7.24 | inhibition [4]: 37.1% | Ratio Ki (Homo sapiens): 6 | Kb (Mu-type opioid receptor [8]): > 1000 nM | pIC50 [5]: < 5.00 | inhibition [6]: 28.1% | Kb [7]: > 3160 nM

Cc1cc(O)cc(C)c1C[C@H](N)C(=O)NCCCc1nc(C)c(C)[nH]c1=O
pIC50 (Mu-type opioid receptor [1]): < 5.00 | pKi [2]: 6.57 | pKi (Mu-type opioid receptor [3]): 8.05 | inhibition [4]: 22.7% | Ratio Ki (Homo sapiens): 30 | pIC50 [5]: < 5.00 | inhibition [6]: 31.1% | Kb [7]: > 3160 nM

Cc1cc(O)cc(C)c1C[C@H](N)C(=O)NCCCCc1[nH]c(=O)c(C)nc1C
pIC50 (Mu-type opioid receptor [1]): < 5.00 | pKi [2]: 6.68 | pKi (Mu-type opioid receptor [3]): 7.81 | inhibition [4]: 30.1% | Ratio Ki (Homo sapiens): 14 | Kb (Mu-type opioid receptor [8]): > 1000 nM | pIC50 [5]: < 5.00 | inhibition [6]: 0% | Kb [7]: 2340 nM

Cc1c[nH]c(=O)c(CCCCNC(=O)[C@@H](N)Cc2c(C)cc(O)cc2C)n1
pIC50 (Mu-type opioid receptor [1]): < 5.00 | pKi [2]: 7.13 | pKi (Mu-type opioid receptor [3]): 9.21 | inhibition [4]: 47.6% | Ratio Ki (Homo sapiens): 119 | pIC50 [5]: < 5.00 | inhibition [6]: 25.7% | Kb [7]: > 3160 nM

Cc1cc(O)cc(C)c1C[C@H](N)C(=O)NCCCCc1nc(C)c(CCc2ccccc2)[nH]c1=O
pIC50 (Mu-type opioid receptor [1]): 7.80 | pKi [2]: 7.25 | pKi (Mu-type opioid receptor [3]): 9.90 | Ratio Ki (Homo sapiens): 447 | pIC50 [5]: < 5.00 | inhibition [6]: 12.8% | Kb [7]: 447 nM

Cc1cc(O)cc(C)c1C[C@H](N)C(=O)NCCCc1nc(C)c(CCc2ccccc2)[nH]c1=O
pIC50 (Mu-type opioid receptor [1]): 5.26 | pKi [2]: 7.42 | pKi (Mu-type opioid receptor [3]): 9.26 | Ratio Ki (Homo sapiens): 69 | Kb (Mu-type opioid receptor [8]): > 1000 nM | pIC50 [5]: < 5.00 | inhibition [6]: 4.1% | Kb [7]: 1350 nM

Cc1cc(O)cc(C)c1C[C@H](N)C(=O)NCCCc1nc(C)c(Cc2ccccc2)[nH]c1=O
pIC50 (Mu-type opioid receptor [1]): < 5.00 | pKi [2]: 7.22 | pKi (Mu-type opioid receptor [3]): 9.00 | inhibition [4]: 36.7% | Ratio Ki (Homo sapiens): 60 | pIC50 [5]: < 5.00 | inhibition [6]: 34.6% | Kb [7]: 1230 nM
